In brackets after ≈: the same amount, converted by molar mass. Several values for one entry are separate records, joined by “and”; a condition that tells them apart may be missing. Equal values may be shown once. Read-outs that look alike come from different tables or passages of the source.
Columns and labels:
[1] = test system: porcine epidemic diarrhea virus; test: Antiviral activity against PEDV, CPE reduction by SRB method in Vero cells; assay type: cell-based, porcine epidemic diarrhea virus (PEDV CV 777)
[2] = Cytotoxicity SRB assay in Vero cells; assay type: cell-based, african green monkey; settings: african green monkey, CC50, concentration required to reduce cell growth by 50%, 48 h
Method in brief: (§1)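 Vero cells seeded at 2 × 10^4/well and grown 1 day, then given medium with serially diluted test compound for 48 h. After PBS wash, cells fixed with cold 70% acetone (30 min, −20 °C), dried and stained 30 min with 0.4% SRB in 1% acetic acid. Dye solubilised in 10 mM Tris and read at A540 (ref 620 nm). CC50 read graphically from % of control curves.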

[3] = test system: membrane (M) gene of PEDV; test: RT-PCR analysis of PEDV replication; assay type: cell-based, porcine epidemic diarrhea virus; settings: 10 μg/mL; RNA extracted 24 and 48 h after infection
[4] = Cytotoxicity SRB assay in ST cells; assay type: cell-based, pig; settings: pig
Method in brief: (§2)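 ST pig testis cells kept in MEM with 10% FBS and 0.01% antibiotic-antimycotic. SRB staining gives cell growth. CC50 is the concentration reducing cell growth by 50%, in μg/mL. Values are means of three independent experiments run in triplicate ± S.D.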

ST cells = test: Cytotoxicity SRB assay in ST cells; assay type: cell-based, pig; settings: for Cytotoxicity: highest concentrations tested
Method in brief: as §2

TGEV = test: Antiviral activity against TGEV in ST cells; assay type: cell-based, transmissible gastroenteritis virus
PRCV = test: Antiviral activity against PRCV in ST cells; assay type: cell-based, porcine respiratory coronavirus
Method in brief: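 PRCV (ATCC VR-2384) grown on ST pig testis cells kept in MEM with 10% FBS and 0.01% antibiotic-antimycotic. Read-out is SRB-based reduction of virus-induced CPE. IC50 is the concentration giving 50% inhibition of CPE, in μg/mL. TI = CC50/IC50. Values are means of three independent experiments run in triplicate ± S.D.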

PEDV = test: Time-of-addition effect on PEDV replication in Vero cells; assay type: cell-based, porcine epidemic diarrhea virus
Method in brief: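 Vero cells seeded at 2 × 10^4/well and grown 1 day, then PBS-washed. […] After 2 days, SRB CPE-reduction read-out expressed as inhibition rate; mean ± S.D. of three independent experiments.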

Vero cells = test: Cytotoxicity SRB assay in Vero cells; assay type: cell-based, african green monkey
Method in brief: as §1

[5] = interferon-α in units, listed as interferon-α

NC(=O)c1ncn([C@@H]2O[C@H](CO)[C@@H](O)[C@H]2O)n1 [Ribavirin]
TI, therapeutic index = CC50/IC50 [1]: 103.2 | CC50 at 48 h [2]: 423 µg/mL (≈ 1730 µM) | Intensity of the RT-PCR product band of PEDV [3]: did not decrease the intensity of the product band of PEDV at 48 h after infection | CC50 at 48 h [4]: > 100 µg/mL | Cytotoxicity (ST cells): did not exhibit any cytotoxicity at the highest concentrations tested | IC50 (TGEV; Alphacoronavirus 1): 55.1 ± 0.8 µg/mL (≈ 226 µM) | IC50 (PRCV; Alphacoronavirus 1): 61.6 ± 1.91 µg/mL (≈ 252 µM) | TI, therapeutic index = CC50/IC50 (PRCV; PRCV in ST cells): >1.62 | inhibition at 10 µg/mL (PEDV; Porcine epidemic diarrhea virus, Vero, read-out: Inhibition rate (time of addition)): < 50%

O=c1ccc2ccccc2o1 [Coumarin]
TI, therapeutic index = CC50/IC50 [1]: 4.8

Interferon-α
TI, therapeutic index = CC50/IC50 [1]: >192.3 | IC50, concentration required to inhibit virus-induced CPE by 50% ([1]; interferon-α in units): 0.52 ± 0.5 unit | IC50, concentration required to inhibit virus-induced CPE by 50% [1, 5]: 0.52 unit | TI, therapeutic index = CC50/IC50 ([1]; listed as interferon-α): > 192.3 | CC50, concentration required to reduce cell growth by 50% (Vero cells; interferon-α in units): >100 unit | CC50, concentration required to reduce cell growth by 50% (Vero cells; [5]): > 100 unit

O=c1cc(-c2ccc(O)c(O)c2)oc2cc(O)cc(O)c12 [Luteolin]
IC50, concentration required to inhibit virus-induced CPE by 50% ([1]; SRB, 2 days): 0.2 ± 0.2 µg/mL (≈ 0.699 µM) | IC50, concentration required to inhibit virus-induced CPE by 50% ([1]; SRB, 2 days, listed as luteolin): less than 12 μg/mL | CC50 at 48 h [2]: 6.7 µg/mL (≈ 23.4 µM)

C[C@@H]1O[C@@H](Oc2cc(O)c3c(=O)c(O)c(-c4ccc(O)c(O)c4)oc3c2)[C@H](O)[C@H](O)[C@H]1O [Q7R, quercetin 7-rhamnoside]
TI, therapeutic index = CC50/IC50 [1]: 7142 and > 7142.86 | IC50, concentration required to inhibit virus-induced CPE by 50% ([1]; SRB, 2 days): 0.014 ± 0.005 µg/mL (≈ 0.0312 µM) | TI, therapeutic index = CC50/IC50 ([1]; listed as Quercetin 7-rhanmoside): >7142.86 | CC50, concentration required to reduce cell growth by 50% (Vero cells; 48 h): >100 µg/mL | Intensity of the RT-PCR product band of PEDV [3]: decreased the intensity of the product band of PEDV at 24 and 48 h after infection | CC50 (ST cells): >100 µg/mL | Cytotoxicity (ST cells): did not exhibit any cytotoxicity at the highest concentrations tested | IC50 (TGEV; TGEV in ST cells): 63.31 ± 1.07 µg/mL (≈ 141 µM) | TI, therapeutic index = CC50/IC50 (TGEV; TGEV in ST cells): >1.58 | IC50 (PRCV; PRCV in ST cells): 59.76 ± 5.70 µg/mL (≈ 133 µM) | TI, therapeutic index = CC50/IC50 (PRCV; PRCV in ST cells): >1.67 | Inhibition rate (time of addition) (PEDV; 10 μg/mL added at 0, 1, 2 and 4 h after virus inoculation, SRB after 2 days): higher than 85%

Tannic acid
TI, therapeutic index = CC50/IC50 [1]: 9.2

O=c1cc(-c2ccc(O)cc2)oc2cc(O)cc(O)c12 [Apigenin]
IC50, concentration required to inhibit virus-induced CPE by 50% ([1]; SRB, 2 days): 0.1 ± 0.1 µg/mL (≈ 0.37 µM) | IC50, concentration required to inhibit virus-induced CPE by 50% ([1]; SRB, 2 days, listed as apigenin): less than 12 μg/mL | CC50 at 48 h [2]: > 50 µg/mL

O=c1c(O)c(-c2ccc(O)c(O)c2)oc2cc(O)cc(O)c12 [Quercetin]
TI, therapeutic index = CC50/IC50 [1]: 214.8 | CC50 at 48 h [2]: 365 µg/mL (≈ 1210 µM)

O.Oc1cc(O)c2c(c1)O[C@H](c1ccc(O)c(O)c1)[C@@H](O)C2 [Catechin]
TI, therapeutic index = CC50/IC50 [1]: >9.0 | IC50, concentration required to inhibit virus-induced CPE by 50% ([1]; SRB, 2 days): 11.1 ± 7.1 µg/mL | IC50, concentration required to inhibit virus-induced CPE by 50% ([1]; SRB, 2 days, listed as catechin): less than 12 μg/mL | CC50, concentration required to reduce cell growth by 50% (Vero cells; 48 h): >100 µg/mL

— article PMC7114206 (Antiviral Research, 2008)
